Source: PubChem BioAssay (The Scripps Research Institute Molecular Screening Center)
S1P4 antag – human S1P4 receptor antagonism; inhibition, % at 4.98 µM; O95977; 0.26% of 220,000 active; S1P4-expressing cells, antagonist mode, reporter read-out; in the data active means inhibition above about 29%;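 further: 0% = wells stimulated with agonist and 100% = vehicle wells without agonist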
NPY2 pot ag – human NPY-Y2 potentiation or agonism, primary screen; cells expressing NPY-Y2, potentiator/agonist read-out; activation, % at 3.6 µM; 0.45% of 220,000 active; in the data active means activation above about 27%;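 further: cells stimulated with NPY near EC25 plus isoproterenol at EC100; 0% = vehicle plus submaximal agonist and 100% = vehicle plus saturating agonist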
NPY Y2 blocker – blocks the human neuropeptide Y Y2 receptor; P49146; NPY-Y2 expressing cells, antagonist mode; inhibition, % at 2.7 µM; 0.99% of 140,000 active; AID 793; in the data active means inhibition above about 17%;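 further: 0% = vehicle with agonist challenge and 100% = reference antagonist with challenge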
NPY-Y1 PAM-ag – potentiates or activates human NPY-Y1 receptor | NPY-Y1 expressing cells, potentiator/agonist activation | activation, % at 3.6 µM | 0.37% of 220,000 active; in the data active means activation above about 33%, passing the limit was not always enough;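 further: cells stimulated with NPY at EC10 then isoproterenol at EC100; 0% = low agonist plus stimulus and 100% = saturating agonist plus stimulus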
Target sequence (P25929 whole entry, looked up): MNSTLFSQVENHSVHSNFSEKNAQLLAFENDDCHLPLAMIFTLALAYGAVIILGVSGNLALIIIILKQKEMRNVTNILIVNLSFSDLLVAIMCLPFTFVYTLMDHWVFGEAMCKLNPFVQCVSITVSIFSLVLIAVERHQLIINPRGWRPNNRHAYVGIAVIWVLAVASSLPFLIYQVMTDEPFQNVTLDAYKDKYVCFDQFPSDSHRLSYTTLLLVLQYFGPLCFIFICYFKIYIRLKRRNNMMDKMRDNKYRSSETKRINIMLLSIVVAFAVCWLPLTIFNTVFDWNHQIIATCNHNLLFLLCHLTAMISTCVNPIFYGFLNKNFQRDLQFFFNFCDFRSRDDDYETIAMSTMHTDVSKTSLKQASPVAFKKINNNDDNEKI
S1P4 ag – agonists of human S1P4 receptor; O95977; S1P4-expressing cell line, agonist reporter assay; activation, % at 4.98 µM; 0.35% of 220,000 active; AID 1509; in the data active means activation above about 11%;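 further: 0% = DMSO vehicle and 100% = reference agonist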
NPY-Y1 antag – blocks the human neuropeptide Y Y1 receptor | P25929 | HEK293-CNG Y1 cells, membrane potential fluorescence; NPY at EC95, then isoproterenol | inhibition, % at 3.6 µM | 1% of 200,000 active;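 active means inhibition above the campaign mean inhibition of all tested compounds plus 3 SD, cut at about 20% in these data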;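 further: 0% = DMSO wells given NPY plus isoproterenol and 100% = isoproterenol alone without NPY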
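Material: HEK293 Y1/CNG channel cell line; also added: NPY (25 nM), isoproterenol (1 µM), Ro 20-1724 (25 µM); doses: one concentration, 3.6 µM, in 0.4% DMSO; schedule: compound incubation 1 h at room temperature, readout 45 min post-stimulation; technique: membrane potential fluorescence; measure: fluorescence ratio normalized to % inhibition between controls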
The depositor's hits bear a star; x = no result shown. Only some compounds are listed: those with a hit (about 2.4% of all), similar ones and a draw of the others.

SMILES	S1P4 antag	NPY2 pot ag	NPY Y2 blocker	NPY-Y1 PAM-ag	S1P4 ag	NPY-Y1 antag
N=c1c2c(ncn1Cc1ccco1)Oc1ccc3ccccc3c1C2c1ccccc1 (configuration not stated)	14.5	5.0	32.5*	-10.9	1.0	39.5*
O=C(NC(NC(=S)Nc1cccc(C(=O)O)c1)C(Cl)(Cl)Cl)OCc1ccccc1 (configuration not stated)	-13.1	-3.4	2.4	-12.7	1.6	-3.3
CCC(c1nnnn1Cc1cccs1)N1CCN(C2CCCC2)CC1 (configuration not stated)	9.1	-10.4	16.6	-20.8	-1.2	5.2
CCOC(=O)c1cc(-c2ccccc2)sc1NC(=O)C(C)N1C(=O)c2ccccc2C1=O (configuration not stated)	-13.2	-5.2	1.6	-35.3	-0.5	-3.2
COc1ccc2c(OC)cc(=O)n(C)c2c1	-12.8	6.4	-0.3	-3.8	0.2	3.7
CC(NC(=O)C1c2ccccc2Oc2ccccc21)C1CCCO1 (configuration not stated)	0.2	4.5	x	-2.1	0.6	1.4
Cc1cccc2c(=O)c(C(=O)N3CCCCCC3)c[nH]c12	2.7	-38.9	21.6*	-77.2	-1.2	20.8*
OCCN1CCN(CC(O)COc2ccc(C34CC5CC(CC(C5)C3)C4)cc2)CC1 (configuration not stated)	-11.2	-42.2	x	-50.0	-3.0	11.6
O=C(c1ccccc1Cl)N1CCSCC1	-6.1	11.5	x	8.2	1.1	x
CCOC(=O)c1c(N)n(-c2ccc(N)cc2)c2nc3ccccc3nc12	9.6	13.5	-0.7	20.9	-0.3	2.3
CC(C)(C)n1nnnc1C(c1ccc(Cl)cc1)N(Cc1cccnc1)Cc1ccco1 (configuration not stated)	-19.1	-14.0	27.7*	-23.2	2.0	24.9*
COc1cc([N+](=O)[O-])cc2sc(NC(C)=O)nc12	2.3	29.4	x	25.6	2.5	x
COc1ccc(OC)c(NC(=O)COC(=O)c2c3c(nc4ccccc24)CCCC3)c1	-14.8	-13.3	11.1	-30.9	0.9	8.4
C=CCN1C(=Nc2cccnc2)SCC1(O)c1ccc(C)cc1 (configuration not stated)	-1.3	31.3	21.4*	-4.5	0.3	20.1
Cc1ccc(C(C)C)c(OCC(O)CN2CC(C)OC(C)C2)c1 (configuration not stated)	-26.8	91.8*	4.1	93.4*	3.0	-9.6
Nc1c(C(=O)Nc2ccccc2)c2nc3ccccc3nc2n1-c1ccc(O)cc1	6.6	45.9*	x	55.2*	8.0	x
CCCCC(=O)Nc1nc2c(OC)cc([N+](=O)[O-])cc2s1	-6.9	33.0*	x	38.6*	1.5	-10.8
CC(=O)ONC(=Nc1ccccc1)c1nonc1N	8.1	-27.4	x	17.0	0.3	x
CCC(C)N(C)C1CCN(C(=S)Nc2cccc(SC)c2)CC1 (configuration not stated)	-0.1	-7.1	x	2.3	-0.1	-2.4
COC(=O)c1cc2c(ccn2-c2ccc(F)cc2)n1Cc1cccc(OC)c1	-7.5	17.2	6.3	7.3	-1.1	1.5
CCOc1nsc(OCC)n1	9.2	-11.8	x	3.4	1.7	x
N#CCCS(=O)(=O)c1nnnn1-c1ccccc1	38.4*	-18.9	1.4	-22.1	-6.7	-3.2
COc1cc(-c2nc(-c3ccccc3)c(-c3cccs3)[nH]2)cc(OC)c1OC	-2.6	11.9	-3.3	17.8	-3.1	-0.8
CC(OC(=O)c1oc2ccccc2c1COc1ccccc1)C(N)=O (configuration not stated)	-4.8	-5.7	x	-10.1	0.8	5.1
CS(=O)(=O)Nc1cccc(C2=NN(S(=O)(=O)c3ccccc3)C(c3ccco3)C2)c1 (configuration not stated)	-6.0	0.5	x	1.8	0.2	12.1
SMILES	S1P4 antag	NPY2 pot ag	NPY Y2 blocker	NPY-Y1 PAM-ag	S1P4 ag	NPY-Y1 antag
COc1cnc(-c2ccccn2)nc1Oc1ccccc1Cl	-8.3	-5.4	0.3	-13.8	-1.1	9.1
COc1ccc(OC)c(C(c2nnnn2C2CCCC2)N2CCc3ccccc3C2)c1 (configuration not stated)	-3.7	-4.6	18.4*	-16.7	-0.6	20.5*
C/C(=N/NC(=O)c1cc(O)c(O)c(O)c1)c1ccc([N+](=O)[O-])cc1	-17.1	-3.9	x	10.8	1.9	4.8
N#Cc1nc(COc2ccc(Br)cc2)oc1N1CCCC1	19.3	-49.3	22.3*	-23.4	0.6	27.3*
CNC(=S)N(CCc1c(C)[nH]c2ccc(C)cc12)Cc1cccs1	-7.4	30.7*	x	42.6*	2.7	-8.9
COc1ccc(CCNC(=O)C(=O)N2CCCCC2)cc1OC	-19.3	-6.0	1.1	-9.4	-2.8	0.6
CC(C)(C)n1nnnc1CN(Cc1cccnc1)Cc1ccccc1Cl	7.3	-2.5	4.6	-12.6	0.9	6.4
N#Cc1nc(-c2ccco2)oc1N1CCN(c2ccccc2)CC1	-0.7	-4.5	11.2	-43.9	0.0	26.1*
COc1ccc(NC(=S)N2CCCC2)c(OC)c1	-17.8	1.9	x	1.1	0.5	-1.1
CCOC(=O)c1cc(-c2ccccc2)nc2c1c(C)nn2-c1ccccn1	-9.8	-23.7	59.9*	-67.9	0.8	48.9*
COC(=O)c1cc(F)c(-n2cncn2)c(F)c1	-4.6	0.5	1.5	10.8	0.0	-2.8
CC(C)(C)n1nnnc1C(c1ccc(C(F)(F)F)cc1)N(Cc1ccc(F)cc1)Cc1ccco1 (configuration not stated)	0.0	-31.3	25.6*	-8.3	2.4	32.2*
O=C1c2ccccc2C(=O)N1CCCCCc1nc(-c2ccccc2)no1	10.7	-5.3	12.2	-18.9	0.7	21.6*
O=C(NCCCn1ccnc1)c1cccc(S(=O)(=O)NCc2ccccc2)c1	-14.6	-0.5	x	4.0	-0.3	-4.9
COc1cccc(NC(=O)c2ccccc2-c2nc(-c3cccc(C)c3)no2)c1	2.3	-32.9	23.0*	-107.7	0.5	36.9*
CN(C)S(=O)(=O)c1ccc(NC(=O)CNc2cc(S(=O)(=O)N3CCCC3)ccc2OCC(F)(F)F)cc1	-7.0	-4.2	0.5	5.9	0.7	0.4
COc1ccc(CC(=O)NNc2ncnc3c2cnn3-c2ccc(C)cc2)cc1OC	-12.7	0.6	-1.7	18.0	2.3	6.8
O=C(/C=C/c1cccnc1)/C=C/c1cccnc1	97.7*	-41.6	x	-32.9	0.2	x
COC(=O)c1cc2c(ccn2-c2ccc(F)cc2)n1C(C)C	-14.0	-2.0	20.9*	-9.4	0.0	35.0*
